In ChEMBL document CHEMBL1126975 (J Med Chem, 1993):

Legend:
[1] = target: T1, Amine oxidase [flavin-containing] B (Rattus norvegicus, UniProt P19643); test: In vitro inhibitory activity on rat brain MAO-B.
T1 sequence (P19643 whole entry): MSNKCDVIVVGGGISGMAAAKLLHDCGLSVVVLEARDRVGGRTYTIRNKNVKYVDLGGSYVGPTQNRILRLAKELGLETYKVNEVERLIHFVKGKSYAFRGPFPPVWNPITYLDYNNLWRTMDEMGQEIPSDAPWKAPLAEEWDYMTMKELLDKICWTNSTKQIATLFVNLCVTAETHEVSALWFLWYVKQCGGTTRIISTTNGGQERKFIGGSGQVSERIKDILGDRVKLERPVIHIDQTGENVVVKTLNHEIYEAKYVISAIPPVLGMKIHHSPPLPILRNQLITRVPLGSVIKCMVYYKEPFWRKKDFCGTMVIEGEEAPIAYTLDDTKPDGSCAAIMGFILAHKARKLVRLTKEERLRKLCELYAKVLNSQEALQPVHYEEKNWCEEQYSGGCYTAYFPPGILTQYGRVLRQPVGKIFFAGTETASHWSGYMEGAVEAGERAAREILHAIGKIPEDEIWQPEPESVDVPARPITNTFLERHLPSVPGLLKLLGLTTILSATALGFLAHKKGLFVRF
How it was run: (§1)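 Radiochemical assay at 37 °C, pH 7.4: MAO A with 10 μM [14C]5-HT, MAO B with 5 μM [14C]PEA. Drug preincubated 20 min with enzyme. Three experiments in duplicate.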

[2] = target: T1, Amine oxidase [flavin-containing] B; test: Ex-Vivo Time course of evaluation for the percentage inhibition of MAO-B for 1 hr at single dose 5 mg/kg through oral gavage (p<0.001); type: organism-based; design: dose 5 mg/kg, route oral
How it was run: (§2)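 Fasted male Sprague-Dawley rats (150 g) dosed orally by gavage, drug suspended in Tween 80 plus 0.5% methylcellulose; vehicle controls. The 100 mg/kg arm was dosed daily for 9 days. Four rats per time point; brains frozen and homogenized in 0.1 M phosphate pH 7.4. Assayed at 37 °C with 8 μM [14C]PEA for 1 min; toluene/ethyl acetate extraction. Percent inhibition vs control, mean ± SEM.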

[3] = target: T1, Amine oxidase [flavin-containing] B; test: Ex-Vivo Time course of evaluation for the percentage inhibition of MAO-B for 4 hr at single dose 5 mg/kg through oral gavage [p<0.05 (Bonferroni''s test)]; type: organism-based; design: dose 5 mg/kg, route oral; how it was run: as §2
[4] = target: T2, Amine oxidase [flavin-containing] A (Rattus norvegicus, UniProt P21396); test: In vitro inhibitory activity on rat brain by monoamine oxidase A (MAO-A); how it was run: as §1
T2 sequence (P21396 whole entry): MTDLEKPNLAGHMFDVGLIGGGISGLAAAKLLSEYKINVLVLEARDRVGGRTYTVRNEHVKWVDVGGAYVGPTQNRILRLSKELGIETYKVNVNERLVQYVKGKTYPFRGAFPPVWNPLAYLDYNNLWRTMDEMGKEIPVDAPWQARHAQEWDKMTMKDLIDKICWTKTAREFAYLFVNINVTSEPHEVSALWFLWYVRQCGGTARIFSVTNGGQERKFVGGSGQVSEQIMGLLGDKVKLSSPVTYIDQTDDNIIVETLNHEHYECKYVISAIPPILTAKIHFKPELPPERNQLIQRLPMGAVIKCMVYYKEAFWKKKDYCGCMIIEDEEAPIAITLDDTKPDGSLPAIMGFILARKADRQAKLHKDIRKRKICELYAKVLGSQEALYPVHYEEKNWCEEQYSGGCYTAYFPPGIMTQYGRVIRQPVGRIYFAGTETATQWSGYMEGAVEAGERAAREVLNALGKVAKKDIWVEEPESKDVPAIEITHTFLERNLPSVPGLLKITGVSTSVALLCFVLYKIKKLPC

[5] = target: T1, Amine oxidase [flavin-containing] B; test: Ex-Vivo percentage inhibition of MAO-B after 24 hr single 5 mg/kg dose by oral gavage; type: organism-based; design: dose 5 mg/kg, route oral
How it was run: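 Ex vivo oral gavage in fasted male Sprague-Dawley rats (Tween 80 / 0.5% methylcellulose), four rats per group. Brain homogenate taken 24 h after dosing. MAO B assayed with 8 μM [14C]PEA, 1 min at 37 °C; percent inhibition vs vehicle control.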

[6] = target: T1, Amine oxidase [flavin-containing] B; test: Ex-Vivo Time course of evaluation for the percentage inhibition of MAO-B for 0.5 hr at single dose 5 mg/kg through oral gavage; type: organism-based; design: dose 5 mg/kg, route oral; how it was run: as §2
[7] = target: T1, Amine oxidase [flavin-containing] B; test: Ex-Vivo Time course of evaluation for the percentage inhibition of MAO-B for 48 hr at single dose 5 mg/kg through oral gavage; type: organism-based; design: dose 5 mg/kg, route oral; how it was run: as §2
[8] = target: T2, Amine oxidase [flavin-containing] A; test: In Vitro evaluation for the inhibitory activity on rat brain by MAO-A at 100 uM
How it was run: (§3)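 Male Sprague-Dawley rat brain crude mitochondrial fraction, 0.195 mg protein/mL. Radiochemical assay at 37 °C, pH 7.4: MAO A with 10 μM [14C]5-HT, MAO B with 5 μM [14C]PEA. Drug preincubated 20 min with enzyme. […] Three experiments in duplicate.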

[9] = target: T1, Amine oxidase [flavin-containing] B; test: Ex-Vivo Time course of evaluation for the percentage inhibition of MAO-B for 1 hr at single dose 5 mg/kg through oral gavage (p<0.01); type: organism-based; design: dose 5 mg/kg, route oral; how it was run: as §2
[10] = target: T1, Amine oxidase [flavin-containing] B; test: Ex-Vivo Time course of evaluation for the percentage inhibition of MAO-B for 4 hr at single dose 5 mg/kg through oral gavage; type: organism-based; design: dose 5 mg/kg, route oral; how it was run: as §2
[11] = target: T1, Amine oxidase [flavin-containing] B; test: Compound was evaluated for the time-dependence inhibition of MAO-B at 0 minute pre-incubation periods
How it was run: (§4)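 Male Sprague-Dawley rat brain crude mitochondrial fraction, MAO B. Drug preincubated with enzyme at 37 °C for 0, 20, 30 or 60 min, then radiochemical assay with 5 μM [14C]PEA at pH 7.4. IC50 read graphically from 9–12 concentrations; three experiments in duplicate.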

[12] = target: T1, Amine oxidase [flavin-containing] B; test: Compound was evaluated for the time-dependence inhibition of MAO-B at 20 minutes pre-incubation periods; how it was run: as §4
[13] = target: T1, Amine oxidase [flavin-containing] B; test: Compound was evaluated for the time-dependence inhibition of MAO-B at 30 minutes pre-incubation periods; how it was run: as §4
[14] = target: T1, Amine oxidase [flavin-containing] B; test: Compound was evaluated for the time-dependence inhibition of MAO-B at 60 minutes preincubation periods; how it was run: as §4
[15] = target: T1, Amine oxidase [flavin-containing] B; test: Ex-Vivo Time course of evaluation for the percentage inhibition of MAO-B for 1 hr at single dose 5 mg/kg through oral gavage; type: organism-based; design: dose 5 mg/kg, route oral; how it was run: as §2
[16] = target: T2, Amine oxidase [flavin-containing] A; test: Compound was evaluated for the time-dependence inhibition of MAO-A at 60 minutes of preincubated period. values are same with or without pre-incubation
[17] = Selectivity for B form was estimated by the ratio of IC50 (MAO A) at 60 min to that of (MAO B)
[18] = target: T2, Amine oxidase [flavin-containing] A; test: In Vitro evaluation for the inhibitory activity on rat brain by MAO-A at 100 uM; No Inhibition; how it was run: as §3

| Compound | IC50 [1] [nM] | IC50 [4] [nM] | inhibition at 5 mg/kg [5] [%] | inhibition at 5 mg/kg [6] [%] | inhibition at 5 mg/kg [7] [%] | further results |
| --- | --- | --- | --- | --- | --- | --- |
| Cc1ccc(COc2ccc(-c3nn(CCC#N)c(=O)o3)cc2)cc1 | 15 | 25000 | -3 | 9 | 1 | inhibition at 5 mg/kg [2]: 22%; inhibition at 5 mg/kg [3]: 14% |
| N#CCCn1nc(-c2ccc(OCc3cccc(Cl)c3)cc2)oc1=O | 12 | 7400 | -7 | 1 | 4 | inhibition at 5 mg/kg [2]: 36%; inhibition at 5 mg/kg [3]: 29% |
| N#CCCn1nc(-c2ccc(OCc3ccccc3)cc2)oc1=S | 4.4 | 12000 | 21 | 68 | 8 | IC50 [11]: 47 nM; IC50 [12]: 6.6 nM; IC50 [13]: 4.7 nM; IC50 [14]: 3.7 nM; inhibition at 5 mg/kg [15]: 84%; IC50 [16]: 12000 nM; inhibition at 5 mg/kg [10]: 74%; Selectivity [17]: 3200 |
| N#CCn1nc(-c2ccc(OCc3ccccc3)cc2)oc1=O | 60 |  |  |  |  | IC50 [18]: Not Active |
| N#CCCCCn1nc(-c2ccc(OCc3ccccc3)cc2)oc1=O | 490 |  |  |  |  | IC50 [18]: Not Active |

The remaining molecules from weak to strong by IC50 [1], led by results:

| IC50 [1] [nM] | IC50 [4] [nM] | inhibition at 5 mg/kg [5] [%] | inhibition at 5 mg/kg [6] [%] | inhibition at 5 mg/kg [7] [%] | Compound | further results |
| --- | --- | --- | --- | --- | --- | --- |
| 2400 |  |  |  |  | CC(C#N)Cn1nc(-c2ccc(OCc3ccccc3)cc2)oc1=O (stereo not given) | inhibition at 100 µM [8]: 13% |
| 29 | 19000 | -3 | 12 | -7 | COc1cccc(COc2ccc(-c3nn(CCC#N)c(=O)o3)cc2)c1 | inhibition at 5 mg/kg [9]: 19%; inhibition at 5 mg/kg [10]: 6% |
